# In ChEMBL document CHEMBL3758144, “Dihydroisocoumarin Derivatives from Marine-Derived Fungal Isolates and Their Anti-inflammatory Effects in Lipopolysaccharide-Induced BV2 Microglia” (J Nat Prod, 2015):
# Active and inactive are the calls of the source. No cut-off for these calls is given here.
# Tested on: not listed separately
# Test: Effect on ERK expression in […] BV2 cells at 20 to 80 uM pretreated for 30 mins followed by LPS stimulation for 30 mins by Western blot analysis
# Assay type: ADME, cell-based
# Conditions: bv-2, 0.5 h
# Procedure, shortened: (§1)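 BV2 microglia pretreated 30 min with test agent (20−80 μM), then LPS 1 μg/mL for 30 min. Total and phosphorylated ERK, JNK and p38 detected by Western blot (SDS-PAGE, nitrocellulose, ECL).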
row,SMILES,Activity
1,C[C@H]1CCC[C@H](C[C@H]2Cc3cc(O)cc(O[C@H]4O[C@H](CO)[C@@H](O)[C@H]4O)c3C(=O)O2)O1,Non-toxic

# Target: T1, Nuclear factor NF-kappa-B p105 subunit (Homo sapiens) (UniProt P19838)
# T1 sequence (whole entry): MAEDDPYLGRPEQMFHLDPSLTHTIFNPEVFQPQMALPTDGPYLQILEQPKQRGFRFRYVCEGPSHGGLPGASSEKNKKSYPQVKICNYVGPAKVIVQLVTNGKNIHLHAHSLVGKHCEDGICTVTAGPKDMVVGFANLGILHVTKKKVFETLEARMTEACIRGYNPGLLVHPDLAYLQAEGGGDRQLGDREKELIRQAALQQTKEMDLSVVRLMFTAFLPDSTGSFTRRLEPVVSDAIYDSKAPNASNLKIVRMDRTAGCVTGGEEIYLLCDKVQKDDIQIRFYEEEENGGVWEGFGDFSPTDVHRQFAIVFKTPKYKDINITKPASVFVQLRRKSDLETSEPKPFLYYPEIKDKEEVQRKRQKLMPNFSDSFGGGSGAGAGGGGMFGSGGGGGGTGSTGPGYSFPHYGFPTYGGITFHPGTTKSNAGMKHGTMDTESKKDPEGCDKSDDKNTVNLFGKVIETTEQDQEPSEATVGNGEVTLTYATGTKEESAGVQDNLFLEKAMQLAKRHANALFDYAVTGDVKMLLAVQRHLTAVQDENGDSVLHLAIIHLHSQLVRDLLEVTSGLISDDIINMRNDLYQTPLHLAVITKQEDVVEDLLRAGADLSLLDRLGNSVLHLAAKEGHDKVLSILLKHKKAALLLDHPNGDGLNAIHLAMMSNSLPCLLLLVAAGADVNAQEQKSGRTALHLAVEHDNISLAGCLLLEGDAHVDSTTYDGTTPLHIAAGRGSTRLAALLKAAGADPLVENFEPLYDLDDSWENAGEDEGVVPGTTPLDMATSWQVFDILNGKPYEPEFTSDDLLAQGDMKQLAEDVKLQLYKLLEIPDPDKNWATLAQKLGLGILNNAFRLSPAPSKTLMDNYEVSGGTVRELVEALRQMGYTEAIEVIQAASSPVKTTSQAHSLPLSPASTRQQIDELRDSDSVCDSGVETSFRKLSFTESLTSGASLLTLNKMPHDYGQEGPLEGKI
# Test: Inhibition of LPS-induced p50 translocation from cytosol to nucleus in […] BV2 cells pretreated for 30 mins followed by LPS stimulation for 30 mins by Western blot analysis
# Assay type: cell-based
# Conditions: BV-2
# Procedure, shortened: (§2)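 BV2 microglia pretreated 30 min with test agent (20, 40, 80 μM), then LPS for 30 min. Cytosolic and nuclear fractions prepared with NE-PER reagents. Western blot for IκB-α, phospho-IκB-α, p65 and p50. Densitometry normalized to β-actin (cytosol) or PCNA (nucleus). Mean of three experiments ± SD.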
row,SMILES,inhibition
1,C[C@H]1CCC[C@H](C[C@H]2Cc3cc(O)cc(O[C@H]4O[C@H](CO)[C@@H](O)[C@H]4O)c3C(=O)O2)O1,Dose-dependent effect

# Target: T2, NF-kappa-B inhibitor alpha (Homo sapiens) (UniProt P25963)
# T2 sequence (whole entry): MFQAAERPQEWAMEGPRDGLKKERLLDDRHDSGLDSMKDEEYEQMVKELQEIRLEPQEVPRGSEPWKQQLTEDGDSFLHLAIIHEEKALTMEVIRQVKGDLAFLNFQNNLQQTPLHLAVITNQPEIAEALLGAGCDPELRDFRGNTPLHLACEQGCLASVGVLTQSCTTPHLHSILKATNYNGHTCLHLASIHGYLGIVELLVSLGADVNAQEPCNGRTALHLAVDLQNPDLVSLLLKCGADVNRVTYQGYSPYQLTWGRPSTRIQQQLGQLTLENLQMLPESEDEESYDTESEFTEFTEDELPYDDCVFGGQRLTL
# Test: Inhibition of IkappaB-alpha phosphorylation in LPS-induced […] BV2 cells pretreated for 30 mins followed by LPS stimulation for 30 mins by Western blot analysis
# Assay type: cell-based
# Conditions: BV-2
# Procedure, shortened: as §2
row,SMILES,inhibition
1,C[C@H]1CCC[C@H](C[C@H]2Cc3cc(O)cc(O[C@H]4O[C@H](CO)[C@@H](O)[C@H]4O)c3C(=O)O2)O1,Dose-dependent effect

# Tested on: not listed separately
# Test: Cytotoxicity against […] BV2 cells at 10 to 80 uM by MTT assay
# Assay type: cell-based
# Conditions: bv-2, 80 µM
# Procedure, shortened: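 MTT added to BV2 cell suspension (1 × 10^5 cells/mL), incubated 30 min. Formazan dissolved in acidic 2-propanol and read at 540 nm. Compounds tested at 10−80 μM.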
row,SMILES,Activity
1,COc1cc(O)c2c(c1)C[C@H](C[C@H]1CCC[C@H](C)O1)OC2=O,Non-toxic
2,C[C@@H]1O[C@@H](C[C@H]2Cc3cc(O)cc(O)c3C(=O)O2)CC[C@@H]1O,Non-toxic
3,C[C@H]1CCC[C@H](C[C@H]2Cc3cc(O)cc(O[C@H]4O[C@H](CO)[C@@H](O)[C@H]4O)c3C(=O)O2)O1,Non-toxic

# Tested on: BV-2
# Test: Inhibition of ERK phosphorylation in […] BV2 cells at 20 to 80 uM pretreated for 30 mins followed by LPS stimulation for 30 mins by Western blot analysis
# Assay type: cell-based
# Conditions: not given
# Procedure, shortened: as §1
row,SMILES,inhibition
1,C[C@H]1CCC[C@H](C[C@H]2Cc3cc(O)cc(O[C@H]4O[C@H](CO)[C@@H](O)[C@H]4O)c3C(=O)O2)O1,inactive

# Tested on: not listed separately
# Test: Effect on JNK expression in […] BV2 cells at 20 to 80 uM pretreated for 30 mins followed by LPS stimulation for 30 mins by Western blot analysis
# Assay type: ADME, cell-based
# Conditions: bv-2, 0.5 h
# Procedure, shortened: as §1
row,SMILES,Activity
1,C[C@H]1CCC[C@H](C[C@H]2Cc3cc(O)cc(O[C@H]4O[C@H](CO)[C@@H](O)[C@H]4O)c3C(=O)O2)O1,Non-toxic

# Tested on: not listed separately
# Test: (§3) Antiinflammatory activity in LPS-induced […] BV2 cells assessed as reduction in NO production pretreated for 30 mins followed by LPS stimulation measured for 24 hrs by Greiss assay
# Assay type: functional, cell-based
# Conditions: BV-2
# Procedure, shortened: (§4)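 BV2 microglia in DMEM with 10% heat-inactivated FBS, penicillin/streptomycin and 2 mM L-glutamine at 37 °C, 5% CO2. Pretreated 30 min with test agent (10−80 μM range), then LPS 1 μg/mL for 24 h. Nitrite in supernatant measured by Griess reagent, absorbance at 525 nm. IC50 from mean of three experiments ± SD.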
row,SMILES,IC50
1,COc1cc(O)c2c(c1)C[C@H](C[C@H]1CCC[C@H](C)O1)OC2=O,21 µM
2,C[C@@H]1O[C@@H](C[C@H]2Cc3cc(O)cc(O)c3C(=O)O2)CC[C@@H]1O,20 µM
3,C[C@H]1CCC[C@H](C[C@H]2Cc3cc(O)cc(O[C@H]4O[C@H](CO)[C@@H](O)[C@H]4O)c3C(=O)O2)O1,33 µM

# Tested on: BV-2
# Test: as §3
# Assay type: functional, cell-based
# Conditions: Mus musculus
# Procedure, shortened: as §4
row,SMILES,Activity
1,COc1cc(O)c2c(c1)C[C@H](C[C@H]1CCC[C@H](C)O1)OC2=O,Dose-dependent effect
2,C[C@@H]1O[C@@H](C[C@H]2Cc3cc(O)cc(O)c3C(=O)O2)CC[C@@H]1O,Dose-dependent effect
3,C[C@H]1CCC[C@H](C[C@H]2Cc3cc(O)cc(O[C@H]4O[C@H](CO)[C@@H](O)[C@H]4O)c3C(=O)O2)O1,Dose-dependent effect

# Tested on: BV-2
# Test: Inhibition of LPS-induced iNOS expression in […] BV2 cells pretreated for 30 mins followed by LPS stimulation measured for 24 hrs by Western blot analysis
# Assay type: functional, cell-based
# Conditions: Mus musculus
# Procedure, shortened: (§5)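 BV2 microglia pretreated 30 min with test agent at 20−80 μM, then LPS 1 μg/mL for 24 h. Lysates in 20 mM Tris-HCl pH 7.4 with protease inhibitors, protein by Lowry. SDS-PAGE, nitrocellulose transfer, milk block, ECL detection. Band densitometry normalized to β-actin.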
row,SMILES,inhibition
1,COc1cc(O)c2c(c1)C[C@H](C[C@H]1CCC[C@H](C)O1)OC2=O,Dose-dependent effect
2,C[C@@H]1O[C@@H](C[C@H]2Cc3cc(O)cc(O)c3C(=O)O2)CC[C@@H]1O,Dose-dependent effect
3,C[C@H]1CCC[C@H](C[C@H]2Cc3cc(O)cc(O[C@H]4O[C@H](CO)[C@@H](O)[C@H]4O)c3C(=O)O2)O1,Dose-dependent effect

# Target: Transcription factor p65 (Homo sapiens) (UniProt Q04206)
# Test: Inhibition of LPS-induced p65 translocation from cytosol to nucleus in […] BV2 cells pretreated for 30 mins followed by LPS stimulation for 30 mins by Western blot analysis
# Assay type: cell-based
# Conditions: BV-2
# Procedure, shortened: as §2
# Sequence of Transcription factor p65 (Homo sapiens) (Q04206 whole entry): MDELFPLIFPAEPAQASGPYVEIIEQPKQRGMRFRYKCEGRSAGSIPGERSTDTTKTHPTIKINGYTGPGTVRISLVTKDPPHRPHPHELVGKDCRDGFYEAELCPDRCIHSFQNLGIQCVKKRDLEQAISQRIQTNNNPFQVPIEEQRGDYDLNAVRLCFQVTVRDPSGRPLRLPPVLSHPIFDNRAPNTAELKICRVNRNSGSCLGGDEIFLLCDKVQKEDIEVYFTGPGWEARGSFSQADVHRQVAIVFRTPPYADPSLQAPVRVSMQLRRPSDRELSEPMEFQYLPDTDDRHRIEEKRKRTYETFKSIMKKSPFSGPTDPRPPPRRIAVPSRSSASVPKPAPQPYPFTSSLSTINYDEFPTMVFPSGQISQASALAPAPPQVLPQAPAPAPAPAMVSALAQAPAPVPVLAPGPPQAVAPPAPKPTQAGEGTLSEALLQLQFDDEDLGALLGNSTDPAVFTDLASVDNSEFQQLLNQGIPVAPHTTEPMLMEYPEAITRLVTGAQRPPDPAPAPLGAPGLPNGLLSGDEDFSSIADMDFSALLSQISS
row,SMILES,inhibition
1,C[C@H]1CCC[C@H](C[C@H]2Cc3cc(O)cc(O[C@H]4O[C@H](CO)[C@@H](O)[C@H]4O)c3C(=O)O2)O1,Dose-dependent effect

# Tested on: not listed separately
# Test: Effect on p38 expression in […] BV2 cells at 20 to 80 uM pretreated for 30 mins followed by LPS stimulation for 30 mins by Western blot analysis
# Assay type: ADME, cell-based
# Conditions: bv-2, 0.5 h
# Procedure, shortened: as §1
row,SMILES,Activity
1,C[C@H]1CCC[C@H](C[C@H]2Cc3cc(O)cc(O[C@H]4O[C@H](CO)[C@@H](O)[C@H]4O)c3C(=O)O2)O1,Non-toxic

# Tested on: JNK (Mus musculus)
# Test: Inhibition of JNK phosphorylation in mouse BV2 cells at 20 to 80 uM pretreated for 30 mins followed by LPS stimulation for 30 mins by Western blot analysis
# Conditions: BV-2
row,SMILES,inhibition
1,C[C@H]1CCC[C@H](C[C@H]2Cc3cc(O)cc(O[C@H]4O[C@H](CO)[C@@H](O)[C@H]4O)c3C(=O)O2)O1,inactive

# Tested on: p38 MAPK (Mus musculus)
# Test: Inhibition of p38 phosphorylation in mouse BV2 cells pretreated for 30 mins followed by LPS stimulation for 30 mins by Western blot analysis
# Conditions: BV-2
row,SMILES,Activity
1,C[C@H]1CCC[C@H](C[C@H]2Cc3cc(O)cc(O[C@H]4O[C@H](CO)[C@@H](O)[C@H]4O)c3C(=O)O2)O1,Dose-dependent effect

# Tested on: BV-2
# Test: Inhibition of LPS-induced COX2 expression in […] BV2 cells pretreated for 30 mins followed by LPS stimulation measured for 24 hrs by Western blot analysis
# Assay type: functional, cell-based
# Conditions: Mus musculus
# Procedure, shortened: as §5
row,SMILES,inhibition
1,COc1cc(O)c2c(c1)C[C@H](C[C@H]1CCC[C@H](C)O1)OC2=O,Dose-dependent effect
2,C[C@@H]1O[C@@H](C[C@H]2Cc3cc(O)cc(O)c3C(=O)O2)CC[C@@H]1O,Dose-dependent effect
3,C[C@H]1CCC[C@H](C[C@H]2Cc3cc(O)cc(O[C@H]4O[C@H](CO)[C@@H](O)[C@H]4O)c3C(=O)O2)O1,Dose-dependent effect

# Target: T2, NF-kappa-B inhibitor alpha (Homo sapiens)
# Test: Inhibition of IkappaB-alpha degradation in LPS-induced […] BV2 cells pretreated for 30 mins followed by LPS stimulation for 30 mins by Western blot analysis
# Assay type: cell-based
# Conditions: BV-2
# Procedure, shortened: as §2
row,SMILES,inhibition
1,C[C@H]1CCC[C@H](C[C@H]2Cc3cc(O)cc(O[C@H]4O[C@H](CO)[C@@H](O)[C@H]4O)c3C(=O)O2)O1,Dose-dependent effect

# Tested on: not listed separately
# Test: (§6) Antiinflammatory activity in LPS-induced […] BV2 cells assessed as reduction in PGE2 production pretreated for 30 mins followed by LPS stimulation measured for 24 hrs by ELISA
# Assay type: functional, cell-based
# Conditions: BV-2
# Procedure, shortened: (§7)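 BV2 microglia cultured in 24-well plates and preincubated 30 min with test agent (10−80 μM range), then stimulated 24 h with LPS 1 μg/mL. Supernatant PGE2 quantified by ELISA kit. IC50 from mean of three experiments ± SD.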
row,SMILES,IC50
1,COc1cc(O)c2c(c1)C[C@H](C[C@H]1CCC[C@H](C)O1)OC2=O,21 µM
2,C[C@@H]1O[C@@H](C[C@H]2Cc3cc(O)cc(O)c3C(=O)O2)CC[C@@H]1O,23 µM
3,C[C@H]1CCC[C@H](C[C@H]2Cc3cc(O)cc(O[C@H]4O[C@H](CO)[C@@H](O)[C@H]4O)c3C(=O)O2)O1,34 µM

# Tested on: BV-2
# Test: as §6
# Assay type: functional, cell-based
# Conditions: Mus musculus
# Procedure, shortened: as §7
row,SMILES,Activity
1,COc1cc(O)c2c(c1)C[C@H](C[C@H]1CCC[C@H](C)O1)OC2=O,Dose-dependent effect
2,C[C@@H]1O[C@@H](C[C@H]2Cc3cc(O)cc(O)c3C(=O)O2)CC[C@@H]1O,Dose-dependent effect
3,C[C@H]1CCC[C@H](C[C@H]2Cc3cc(O)cc(O[C@H]4O[C@H](CO)[C@@H](O)[C@H]4O)c3C(=O)O2)O1,Dose-dependent effect
